Bioassay records deposited in PubChem BioAssay by Johns Hopkins Ion Channel Center.
MrgX1 PAM = human MrgX1 positive allosteric modulation, primary screen. Q96LB2. AID 588675. B-score at 10 µM. actives 0.63% (n = 310,000). MrgX1-HEK293, Fluo-4 calcium flux, FDSS; hits give high values;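 active means plate-corrected calcium response at least 3 library SD above typical, normal starting fluorescence, not activating the receptor alone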;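 further: compound read alongside a low EC10 to EC30 dose of BAM8-22 agonist; peak minus trough fluorescence over baseline measured at the second addition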
MrgX1 ag = activates human MrgX1 receptor signaling; Q96LB2; MrgX1-HEK293 cells, Fluo-4 calcium fluorescence, agonist mode; hits give high values; B-score at 10 µM; actives 0.44% (n = 310,000);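 active means calcium response B-score plate-corrected fluorescence ratio at least 3 library SD, with starting fluorescence B-score inside 5 SD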
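System – MrgX1-expressing HEK293 cells · Incubation – cells plated overnight, dye loaded 0.5 h 37 °C, 0.5 h room temperature · Technique – kinetic Fluo-4 NW fluorescence of intracellular calcium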
MrgX1 antag = blocks BAM8-22 activation of human MrgX1 receptor | Q96LB2 | MRGX1-HEK293 calcium flux, Fluo-4, BAM8-22 antagonism; hits give low values | B-score at 10 µM | actives 1.3% (n = 310,000);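 active means calcium-response B-score plate-corrected more than 3 library SD below zero, starting fluorescence within 5 deviations, no agonist response on first addition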;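 further: peak minus trough fluorescence over baseline after final BAM8-22 challenge near maximal dose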
RGS4 act = potentiators or activators of RGS4; HEK293 M3R/inducible RGS4, carbachol calcium flux Fluo4; hits give low values; B-score at 10 µM; actives 0.92% (n = 310,000); AID 463111;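 active means B-score of the integrated calcium signal more than 4 SD below the library mean, with starting fluorescence not abnormally high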;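 further: negative B-score means reduced calcium response which marks RGS4 activation or potentiation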
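System – HEK293 FlpIn-TREx cells, stable M3R, doxycycline-inducible RGS4 · Reagent – ECmax carbachol challenge · Times – compound preincubation 20 min at room temperature before agonist · Technique – Fluo4 fluorescence kinetic imaging of calcium · Measure – B score of integrated Fluo4 ratio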
RGS4 block = human RGS4 inhibition | P49798 | HEK293 M3R/RGS4 inducible, Fluo-4 calcium flux; hits give high values; triggered by carbachol at its EC20 | B-score at 10 µM | actives 0.45% (n = 310,000) | AID 463165;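 active means B-score, a plate-corrected calcium signal, over three deviations above library mean, with baseline fluorescence within five deviations of library mean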;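 further: RGS4 expression induced by doxycycline in cells with stable M3 receptor; B-score is computed from the integrated fluorescence ratio over baseline after carbachol; higher B-score means a larger calcium signal and so more RGS4 inhibition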
Target sequence (P49798 whole entry, looked up): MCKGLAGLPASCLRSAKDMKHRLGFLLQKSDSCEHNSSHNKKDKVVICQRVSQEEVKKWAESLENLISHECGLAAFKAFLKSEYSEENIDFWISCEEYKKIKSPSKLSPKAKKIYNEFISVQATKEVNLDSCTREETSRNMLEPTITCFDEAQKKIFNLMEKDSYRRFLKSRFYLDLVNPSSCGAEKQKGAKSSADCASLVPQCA
The depositor's hits bear a star; i = inactive; . = no result given. Most compounds without a hit are left out; they make up all but 3.5% or so of the library.

SMILES | MrgX1 PAM | MrgX1 ag | MrgX1 antag | RGS4 act | RGS4 block
COC(=O)C1CCCCN1C(=O)c1ccc2oc(Cc3ccccc3)nc2c1 (stereo unspecified) | i | i | -5.3* | i | i
O=C1Nc2ccccc2C1=Nc1ccc(Cl)cc1 | i | i | i | i | i
COc1ccc(/C=C(/C(=O)c2ccc(Cl)cc2Cl)n2cncn2)cc1 | i | 35* | i | i | i
COc1cc(C2C3=C(CCCC3=O)Nc3[nH]n(-c4ccccc4)c(=O)c32)ccc1O (stereo unspecified) | i | i | i | . | .
O=[N+]([O-])c1ccc(-c2csc(N3CCCCCC3)n2)cc1 | 9.1* | i | i | i | i
Cc1nc([N+](=O)[O-])c(C(=O)OCc2cccc(Br)c2)n1C | i | i | i | i | i
O=C(NCCNCc1cccs1)c1ccccc1F | i | i | i | i | i
O=C(c1ccc([N+](=O)[O-])cc1)N(Cc1ccc(Cl)cc1Cl)N1C(=O)CCCC1=O | i | i | i | i | i
Cc1cc(-c2ccc(C(C)C)c(S(=O)(=O)N3CCOc4ccccc43)c2)on1 | i | i | i | i | i
O=[N+]([O-])c1ccc(NC2CCCC2)cc1 | i | i | i | i | i
CCc1ccc([C@@H]2CC=C(C(=O)O)[C@H](c3ccccc3F)N2S(=O)(=O)c2ccc(C)cc2)cc1 | 6.8* | i | i | . | .
COc1ccc(CC(=O)OCC(=O)N2CCCc3ccccc32)cc1OC | i | i | i | i | i
COc1ccccc1Nc1ccc(NC(=O)c2cccc([N+](=O)[O-])c2C)cc1 | i | i | i | i | i
N/C(=N\OC(=O)Oc1ccccc1)c1ccc(Cl)cc1 | i | i | i | -9.5* | i
Cc1c2cnn(CC(=O)NCCN3CCOCC3)c(=O)c2c(C)n1Cc1ccc(F)cc1 | i | i | -5.8* | i | i
C/[N+]([O-])=C\c1coc2ccccc2c1=O | i | i | i | i | i
CCCc1cc(=O)[nH]c(SCC(=O)Nc2nc(-c3ccccc3)cs2)n1 | i | i | i | i | i
CCN=C1SC(C(=O)Nc2cccc(C)c2)CC(=O)N1CC (stereo unspecified) | i | i | i | -7.4* | i
O=C(c1ccccc1)N1N=C(c2ccccc2)CC1c1ccccc1[N+](=O)[O-] (stereo unspecified) | i | i | i | i | i
COc1ccc(C(CC(=O)c2ccccc2)CC(=O)c2ccccc2)cc1OC | i | i | -6.7* | i | i
COc1cccc(/C=C/C(=O)c2cccc([N+](=O)[O-])c2)c1 | i | 38* | i | i | i
Cc1ccc(C(=O)N/C(=C\c2ccccc2F)c2nc(=S)[nH][nH]2)cc1 | i | i | i | i | i
CC1CC(C)CN(CCCNC(=O)c2ccc3c(c2)N(Cc2ccccc2)C(=O)c2ccccc2S3=O)C1 (stereo unspecified) | i | i | i | -7.2* | i
CSCCC(NC(=O)c1ccco1)C(=O)OCc1cc([N+](=O)[O-])cc2c1OCOC2 (stereo unspecified) | i | 28* | i | i | i
CCOCCc1nnc(NC(=O)CS(=O)(=O)c2ccc(C)cc2)s1 | i | i | i | i | i
SMILES | MrgX1 PAM | MrgX1 ag | MrgX1 antag | RGS4 act | RGS4 block
COc1ccc(/C=C2\N=C3CCCCCN3C2=O)cc1OC | i | i | -4.7* | i | i
CCOC(=O)c1ccc(N2CCCCC2)c(NS(=O)(=O)c2ccc(C)cc2)c1 | i | i | i | i | i
COCCCNCCOc1ccc(C)cc1[N+](=O)[O-] | i | i | -4.9* | i | i
O=C(Nc1cccc(NC(=O)c2ccc(-c3cccc(Br)c3)o2)c1)c1ccco1 | i | i | i | -8.9* | i
O=C(COC(=O)/C=C/c1cn(-c2ccccc2)nc1-c1ccc2c(c1)OCCO2)NC1CCS(=O)(=O)C1 (stereo unspecified) | i | i | i | -8.5* | i
COc1ccc(N(CC(=O)NC2CCCCC2)C(=O)c2ccc(C)s2)c(OC)c1 | i | i | i | i | i
